Reference: ChEMBL document CHEMBL1147042, “Modafinil enhances thalamocortical activity by increasing neuronal electrotonic coupling” (2007)
Activity calls are given as the source filed them. The calls are words filed in the database; no cut-off is given here.

Key:
Thalamocortex [1] = assay: Induction of 10-Hz shock-stimulated C57BL/6 mouse thalamocortical activity assessed as increase in peak amplitude at 100 uM after 15 mins by voltage-sensitive dye imaging method; format: functional, Brain
In short: (§1)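 Thalamocortical slices (350–400) came from C57BL/6 mice of either sex, P7–20, anesthetized with pentobarbital 120 mg/kg i.p. Slices recovered at 35°C for ≥30 min, then sat in oxygenated ACSF (pH 7.4) at 32°C. They were stained with RH 414 or di-4-ANEPPS (0.025 mg/ml). White matter received 10-Hz and/or 40-Hz electrical stimulation. Modafinil was bath-perfused and read at 15 min. Signal was ΔF/F.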

Thalamocortex [2] = assay: Effect on excitatory synaptic transmission in C57BL/6 mouse thalamocortical slices assessed as increase in input conductance in presence of GABAA, GABAB and NMDA blockers by single patch clamp recording; format: functional, Brain
Cortex [3] = assay: Induction of 40-Hz shock-stimulated Sprague-Dawley rat cortical activity assessed as increase in slope of rising phase at 0.2 uM after 15 mins by voltage-sensitive dye imaging method; format: functional
In short: (§2)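 Rat barrel-cortex slices (300–450 μm) came from Sprague–Dawley rats of either sex, P10–18. Slices recovered at 35°C for ≥30 min, then were held in oxygenated ACSF (pH 7.4) at 32°C. Staining used RH 414 or di-4-ANEPPS (0.025 mg/ml). White matter was stimulated at 10 Hz or 40 Hz. Modafinil was applied for 15 min. Optical response was taken as fractional fluorescence ΔF/F.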

Cortex [4] = assay: Induction of 40-Hz shock-stimulated Sprague-Dawley rat cortical activity assessed as increase in peak amplitude at 100 uM after 15 mins by voltage-sensitive dye imaging method; format: functional; in short: as §2
Thalamocortex [5] = assay: Induction of 10-Hz shock-stimulated C57BL/6 mouse thalamocortical activity assessed as increase in slope of rising phase after 15 mins by voltage-sensitive dye imaging method; format: functional, Brain; in short: as §1
Thalamocortex [6] = assay: Induction of 10-Hz shock-stimulated C57BL/6 mouse thalamocortical activity assessed as increase in peak amplitude at 0.2 uM after 15 mins by voltage-sensitive dye imaging method; format: functional, Brain; in short: as §1
Rattus norvegicus [7] = species on record: Rattus norvegicus; assay: Increase in electronic coupling in Sprague-Dawley rat cortical interneurons assessed as input conductance change at 50 uM by […]; format: functional
Rattus norvegicus [8] = species on record: Rattus norvegicus; assay: Increase in electronic coupling of Long-Evans rat inferior olivary neurons at 150 uM by single-patch clamp method; format: functional
In short: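 Paired patch recording was done at 32°C in ACSF. Hyperpolarizing current was injected into one neuron of a pair. Coupling coefficient = coupled-cell response ÷ injected-cell response, averaged over 10–20 trials. Measured before and after 150 μM modafinil; n = 7 pairs.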

Rattus norvegicus [9] = species on record: Rattus norvegicus; assay: Increase in electronic coupling of Long-Evans rat inferior olivary neurons in presence of CaMK2 inhibitor KN93 by single-patch clamp method; format: functional
Thalamocortex [10] = assay: Induction of 40-Hz shock-stimulated C57BL/6 mouse thalamocortical activity assessed as increase in peak amplitude at 100 uM after 15 mins by voltage-sensitive dye imaging method; format: functional, Brain; in short: as §1
Cortex [11] = assay: Induction of 10-Hz shock-stimulated Sprague-Dawley rat cortical activity assessed as increase in slope of rising phase at 0.2 uM after 15 mins by voltage-sensitive dye imaging method; format: functional; in short: as §2
Thalamocortex [12] = assay: Induction of 40-Hz shock-stimulated C57BL/6 mouse thalamocortical activity assessed as increase in slope of rising phase at 0.2 uM after 15 mins by voltage-sensitive dye imaging method; format: functional, Brain; in short: as §1
Rattus norvegicus [13] = species on record: Rattus norvegicus; assay: Reversal of increase in electronic coupling in Sprague-Dawley rat cortical interneurons assessed as input conductance change at 50 uM in presence of gap junction inhibitor mefloquine by […]; format: functional
Thalamocortex [14] = assay: Effect on paired-pulse ventrobasal stimulation induced excitatory postsynaptic current in 40-Hz shock-stimulated C57BL/6 mouse thalamocortical slices; format: functional, tissue-based; details: Brain
Rattus norvegicus [15] = species on record: Rattus norvegicus; assay: Reduction of input resistance in Long-Evans rat inferior olivary neurons at 150 uM relative to control by single-patch clamp method; format: functional
In short: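 Input resistance was probed with hyperpolarizing current pulses before and after local application of modafinil (100–150 μM).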

Thalamocortex [16] = assay: Induction of 10-Hz shock-stimulated C57BL/6 mouse thalamocortical activity assessed as increase in slope of rising phase at 0.2 uM after 15 mins by voltage-sensitive dye imaging method; format: functional, Brain; in short: as §1
Thalamocortex [17] = assay: Effect on C57BL/6 mouse thalamocortical activity in presence of PKA inhibitor KT5720 by voltage-sensitive dye imaging method; format: functional; details: Brain
[18] = Increase in electronic coupling in Sprague-Dawley rat cortical interneurons assessed as coupling coefficient at 100 uM by […]; format: functional
Cortex [19] = assay: Induction of 10-Hz shock-stimulated Sprague-Dawley rat cortical activity assessed as increase in peak amplitude at 0.2 uM after 15 mins by voltage-sensitive dye imaging method; format: functional; in short: as §2
Cortex [20] = assay: Induction of 10-Hz shock-stimulated Sprague-Dawley rat cortical activity assessed as increase in slope of rising phase after 15 mins by voltage-sensitive dye imaging method; format: functional; in short: as §2
Thalamocortex [21] = assay: Induction of 40-Hz shock-stimulated C57BL/6 mouse thalamocortical activity assessed as increase in peak amplitude at 0.2 uM after 15 mins by voltage-sensitive dye imaging method; format: functional, Brain; in short: as §1
Thalamocortex [22] = assay: Induction of 40-Hz shock-stimulated C57BL/6 mouse thalamocortical activity assessed as increase in slope of rising phase after 15 mins by voltage-sensitive dye imaging method; format: functional, Brain; in short: as §1
Cortex [23] = assay: Induction of 40-Hz shock-stimulated Sprague-Dawley rat cortical activity assessed as increase in slope of rising phase after 15 mins by voltage-sensitive dye imaging method; format: functional; in short: as §2
Cortex [24] = assay: Induction of 40-Hz shock-stimulated Sprague-Dawley rat cortical activity assessed as increase in peak amplitude at 0.2 uM after 15 mins by voltage-sensitive dye imaging method; format: functional; in short: as §2
Cortex [25] = assay: Induction of 10-Hz shock-stimulated Sprague-Dawley rat cortical activity assessed as increase in peak amplitude at 100 uM after 15 mins by voltage-sensitive dye imaging method; format: functional; in short: as §2
Thalamocortex [26] = assay: Effect on C57BL/6 mouse thalamocortical activity in presence of CaMK2 inhibitor KN93 by voltage-sensitive dye imaging method; format: functional; details: Brain

Q: Which results are given for NC(=O)C[S+]([O-])C(c1ccccc1)c1ccccc1 (stereo unspecified) [MODAFINIL]?
A: Activity (Thalamocortex [1]): 65%; Activity (Thalamocortex [2]): 31%; Activity (Cortex [3]): 35%; Activity (Cortex [4]): 75%; Activity (Thalamocortex [5]): 31%; Activity (Thalamocortex [6]): 70%; Activity (Rattus norvegicus [7]): Active; Activity (Rattus norvegicus [8]): Active; Activity (Rattus norvegicus [9]): inactive; Activity (Thalamocortex [10]): 75%; Activity (Cortex [11]): 67%; Activity (Thalamocortex [12]): 35%; Activity (Rattus norvegicus [13]): Active; Activity (Thalamocortex [14]): inactive; Activity (Rattus norvegicus [15]): Active; Activity (Thalamocortex [16]): 67%; Activity (Thalamocortex [17]): Active; Activity [18]: 70%; Activity (Cortex [19]): 70%; Activity (Cortex [20]): 31%; Activity (Thalamocortex [21]): 75%; Activity (Thalamocortex [22]): 32%; Activity (Cortex [23]): 32%; Activity (Cortex [24]): 75%; Activity (Cortex [25]): 65%; Activity (Thalamocortex [26]): inactive
